Experimental data reported in ChEMBL document CHEMBL2069306, “Sequences in the HSP90 promoter form G-quadruplex structures with selectivity for disubstituted phenyl bis-oxazole derivatives” (Bioorg Med Chem Lett, 2012).

Experiments:
Nucleic Acid [1] = assay: Binding affinity to HSP90B quadruplex DNA assessed as change in melting temperature at 2 uM by FRET melting assay; format: nucleic-acid assay; conditions: Homo sapiens
In short: (§1)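 FAM/TAMRA dual-labelled oligonucleotides diluted to 400 nM in 60 mM potassium cacodylate pH 7.4. Annealed at 95 °C for 10 min, then cooled to RT over 3–3.5 h. Compound diluted from a 1 mM stock (10% DMSO/90% 1 mM HCl) to 2× in buffer and mixed 1:1 with DNA. Fluorescence read every 0.5 °C over 30–100 °C with a 30 s hold. ΔTm from curve fitting; triplicate.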

Nucleic Acid [2] = assay: Binding affinity to double stranded DNA assessed as change in melting temperature at 2 uM by FRET melting assay; format: nucleic-acid assay; in short: as §1
Nucleic Acid [3] = assay: Binding affinity to double stranded DNA assessed as change in melting temperature at 1 uM by FRET melting assay; format: nucleic-acid assay; in short: as §1
Nucleic Acid [4] = assay: Binding affinity to HSP90A quadruplex DNA assessed as change in melting temperature at 2 uM by FRET melting assay; format: nucleic-acid assay; conditions: Homo sapiens; in short: as §1
Nucleic Acid [5] = assay: Binding affinity to HSP90B quadruplex DNA assessed as change in melting temperature at 1 uM by FRET melting assay; format: nucleic-acid assay; conditions: Homo sapiens; in short: as §1
Nucleic Acid [6] = assay: Binding affinity to HSP90A quadruplex DNA assessed as change in melting temperature at 1 uM by FRET melting assay; format: nucleic-acid assay; conditions: Homo sapiens; in short: as §1
Nucleic Acid [7] = assay: Binding affinity to human G4 telomeric quadruplex DNA assessed as change in melting temperature at 1 uM by FRET melting assay; format: nucleic-acid assay; in short: as §1
Nucleic Acid [8] = assay: Binding affinity to human G4 telomeric quadruplex DNA assessed as change in melting temperature at 2 uM by FRET melting assay; format: nucleic-acid assay; in short: as §1
Nucleic Acid [9] = assay: Binding affinity to k-ras quadruplex DNA assessed as change in melting temperature at 2 uM by FRET melting assay; format: nucleic-acid assay; conditions: Homo sapiens; in short: as §1
Nucleic Acid [10] = assay: Binding affinity to k-ras quadruplex DNA assessed as change in melting temperature at 1 uM by FRET melting assay; format: nucleic-acid assay; conditions: Homo sapiens; in short: as §1
Nucleic Acid [11] = assay: Binding affinity to human 21-mer telomeric quadruplex F21T DNA assessed as change in melting temperature at 2 uM by FRET melting assay; format: nucleic-acid assay; in short: as §1
[12] = Antiproliferative activity against human 786-O cells after 96 hrs by neubauer haemocytometer analysis; format: functional, cell-based; conditions: 786-0; in the assay text read “sulforhodamine B assay” for “neubauer haemocytometer analysis”
In short: (§2)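 Cancer lines seeded at 1000–4000 cells/well and WI38 fibroblasts at 6000/well, then grown 24 h. Compound added over a concentration range for 96 h. Cells fixed with 10% TCA (30 min, 4 °C), stained with 0.4% sulforhodamine B (15 min, RT), dye solubilized in 10 mM Tris base, A540 read. Normalized to untreated cells; IC50 interpolated at 50% absorbance. Triplicate.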

WI-38 = assay: Antiproliferative activity against human WI38 cells after 96 hrs by neubauer haemocytometer analysis; format: cell-based; conditions: in the assay text read “sulforhodamine B assay” for “neubauer haemocytometer analysis”; in short: as §2
Nucleic Acid [13] = assay: Binding affinity to c-kit2 quadruplex DNA assessed as change in melting temperature at 1 uM by FRET melting assay; format: nucleic-acid assay; conditions: Homo sapiens; in short: as §1
MIA PaCa-2 = assay: Antiproliferative activity against human MIAPaCa2 cells after 96 hrs by neubauer haemocytometer analysis; format: functional, cell-based; conditions: in the assay text read “sulforhodamine B assay” for “neubauer haemocytometer analysis”; in short: as §2
A549 = assay: Antiproliferative activity against human A549 cells after 96 hrs by neubauer haemocytometer analysis; format: functional, cell-based; conditions: in the assay text read “sulforhodamine B assay” for “neubauer haemocytometer analysis”; in short: as §2
duplex DNA [14] = assay: Binding affinity to duplex DNA assessed as change in melting temperature at 3 uM by FRET melting assay; conditions: Homo sapiens
Nucleic Acid [15] = assay: Binding affinity to human 21-mer telomeric quadruplex F21T DNA assessed as change in melting temperature at 1 uM by FRET melting assay; format: nucleic-acid assay; in short: as §1
duplex DNA [16] = assay: Binding affinity to duplex DNA assessed as change in melting temperature at 3 uM by FRET melting assay; conditions: Homo sapiens; remark: listed apart in the source
[17] = Antiproliferative activity against human RCC4 cells after 96 hrs by neubauer haemocytometer analysis; format: functional, cell-based; conditions: in the assay text read “sulforhodamine B assay” for “neubauer haemocytometer analysis”; in short: as §2
Nucleic Acid [18] = assay: Binding affinity to c-kit2 quadruplex DNA assessed as change in melting temperature at 2 uM by FRET melting assay; format: nucleic-acid assay; conditions: Homo sapiens; in short: as §1
duplex DNA [19] = assay: Binding affinity to duplex DNA assessed as change in melting temperature at 3 uM by FRET melting assay; conditions: Homo sapiens; remark: listed apart in the source
MCF7 = assay: Antiproliferative activity against human MCF7 cells after 96 hrs by neubauer haemocytometer analysis; format: functional, cell-based; conditions: in the assay text read “sulforhodamine B assay” for “neubauer haemocytometer analysis”; in short: as §2

Row | Compound | ΔTm (Nucleic Acid [1]) | ΔTm (Nucleic Acid [2]) | ΔTm (Nucleic Acid [3]) | ΔTm (Nucleic Acid [4]) | ΔTm (Nucleic Acid [5]) | ΔTm (Nucleic Acid [6]) | ΔTm (Nucleic Acid [7]) | ΔTm (Nucleic Acid [8]) | further results
1 | c1cc(-c2cnc(-c3ccc(OCCCN4CCCC4)cc3)o2)cc(-c2cnc(-c3ccc(OCCCN4CCCC4)cc3)o2)c1 | 6 °C | 0 °C | 0 °C | 14 °C | 2 °C | 7 °C | < 2 °C | < 2 °C | 
2 | CN1CCN(CCc2ccc(-c3ncc(-c4cccc(-c5cnc(-c6ccc(CCN7CCN(C)CC7)cc6)o5)c4)o3)cc2)CC1 | 7 °C | 0 °C | 0 °C | 23 °C | 2 °C | 14 °C | < 2 °C | 2 °C | ΔTm (Nucleic Acid [9]): 17 °C; ΔTm (Nucleic Acid [10]): 7 °C; ΔTm (Nucleic Acid [11]): 2 °C; IC50 [12]: 1.33 µmol; IC50 (WI-38): 2.59 µmol; ΔTm (Nucleic Acid [13]): < 2 °C; IC50 (MIA PaCa-2): 1.25 µmol; IC50 (A549): 1.02 µmol; ΔTm (duplex DNA [14]): < 1 °C; ΔTm (Nucleic Acid [15]): < 2 °C; ΔTm (duplex DNA [16]): < 1 °C; IC50 [17]: 0.94 µmol; ΔTm (Nucleic Acid [18]): 2 °C; ΔTm (duplex DNA [19]): < 1 °C; IC50 (MCF7): 1.32 µmol
3 | c1cc(-c2cnc(-c3ccc(CN4CCOCC4)cc3)o2)cc(-c2cnc(-c3ccc(CN4CCOCC4)cc3)o2)c1 | 6 °C | 0 °C | 0 °C | 6 °C | 5 °C | 6 °C | < 2 °C | 2 °C | 
4 | CC(C)N(Cc1ccc(-c2ncc(-c3cccc(-c4cnc(-c5ccc(CN(C(C)C)C(C)C)cc5)o4)c3)o2)cc1)C(C)C | 9 °C | 1 °C | 1 °C | 8 °C | 8 °C | 8 °C | < 2 °C | 2 °C | 
5 | CN1CCN(CCc2ccc(-c3ncc(-c4ccc(-c5cnc(-c6ccc(CCN7CCN(C)CC7)cc6)o5)cc4)o3)cc2)CC1 | < 5 °C |  |  | < 5 °C |  |  |  |  | ΔTm (Nucleic Acid [9]): < 5 °C; ΔTm (Nucleic Acid [11]): < 5 °C; ΔTm (Nucleic Acid [18]): < 5 °C
6 | CN1CCN(Cc2ccc(-c3ncc(-c4cccc(-c5cnc(-c6ccc(CN7CCN(C)CC7)cc6)o5)c4)o3)cc2)CC1 | 12 °C | 0 °C | 0 °C | 16 °C | 3 °C | 7 °C | < 2 °C | 2 °C | 
7 | c1cc(-c2cnc(-c3ccc(OCCCCN4CCCC4)cc3)o2)cc(-c2cnc(-c3ccc(OCCCCN4CCCC4)cc3)o2)c1 | 5 °C | 0 °C | 0 °C | 19 °C | 2 °C | 5 °C | 2 °C | 15 °C | 
8 | c1cc(-c2cnc(-c3ccc(CN4CCCCCC4)cc3)o2)cc(-c2cnc(-c3ccc(CN4CCCCCC4)cc3)o2)c1 | 11 °C | 1 °C | 1 °C | 9 °C | 9 °C | 8 °C | 3 °C | 7 °C | 
9 | c1cc(-c2cnc(-c3ccc(OCCN4CCCC4)cc3)o2)cc(-c2cnc(-c3ccc(OCCN4CCCC4)cc3)o2)c1 | 6 °C | 0 °C | 0 °C | 14 °C | 2 °C | 7 °C | < 2 °C | < 2 °C | 
10 | c1cc(-c2cnc(-c3ccc(CN4CCCC4)cc3)o2)cc(-c2cnc(-c3ccc(CN4CCCC4)cc3)o2)c1 | 4 °C | 0 °C | 0 °C | 14 °C | 2 °C | 7 °C | 2 °C | 6 °C | 
11 | c1cc(-c2cnc(-c3cccc(CN4CCCCC4)c3)o2)cc(-c2cnc(-c3cccc(CN4CCCCC4)c3)o2)c1 | 6 °C | 1 °C | 1 °C | 8 °C | 3 °C | 5 °C | < 2 °C | < 2 °C | 
